Shown are actives, neighbours in structure and some others; about 2.5% of the full set was active somewhere.
NALP1 inh: blocks the NALP1 inflammasome reconstituted in yeast | S. cerevisiae NALP1/ASC/caspase-1 growth, X-gal OD620, 72 h | inhibition, % at 10 µM | hit rate 0.61% among 280,000 | AID 2071; in the data active = inhibition mostly above about 24%, no sharp cut-off; inactive = mostly below about 32%
NALP3 yeast inh: inhibitors of NALP3 inflammasome in yeast; hit rate 0.39% among 330,000; Yeast reconstituted NLRP3/ASC/caspase-1, beta-gal luminescence, 24 h; inhibition, % at 10 µM;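 active = inhibition of 50% or more; inactive = inhibition below 50%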;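 note: plate controls were induced DMSO wells for no effect and uninduced yeast grown without galactose for full effect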
TbMetRS inhib: Trypanosoma brucei MetRS inhibition; purified T. brucei MetRS, ATP depletion, Kinase-Glo luminescence; inhibition, % at 11.9 µM; hit rate 0.4% among 360,000; AID 624268;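 active = inhibition above a per-plate cutoff of the control wells' mean inhibition plus 3 SD, cut at about 5.5% in these data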;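 note: 0% = DMSO wells median and 100% = median of wells with control inhibitor compound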
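Material: parasite MetRS enzyme / Replication: singlicate, one well per compound / Signal: luminescence of leftover ATP / Schedule: 2 h aminoacylation at 25 °C after 15 min preincubation / Medium: HEPES-MgCl2-KCl buffer plus DTT, spermine, BSA, pyrophosphatase / Doses: 11.9 µM single point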
Bfl-1 A1 inh: inhibitors of the anti-apoptotic protein A1, read as caspase activation; caspase activation, % (test concentration not listed); hit rate 0.066% among 330,000; MEF A1-2A-BIM cells, Caspase-Glo 3/7 luminescence, 3 h; percent of clofoctol response, vehicle zero;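 active = over half of replicate activation scores above 10%, or exactly half above 10 with the replicate mean above 10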
MC4R barr agon: activates human MC4R beta-arrestin recruitment | U2OS MC4R beta-arrestin complementation, luminescence; percent of melanotan II response, DMSO zero | activation, % at 8.9 µM | hit rate 0.98% among 360,000;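 active = activation above a per-plate cutoff, the mean activation of sample wells on that plate plus 3 SD, cut at about 8% in these data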
Target sequence (P32245 whole entry, looked up): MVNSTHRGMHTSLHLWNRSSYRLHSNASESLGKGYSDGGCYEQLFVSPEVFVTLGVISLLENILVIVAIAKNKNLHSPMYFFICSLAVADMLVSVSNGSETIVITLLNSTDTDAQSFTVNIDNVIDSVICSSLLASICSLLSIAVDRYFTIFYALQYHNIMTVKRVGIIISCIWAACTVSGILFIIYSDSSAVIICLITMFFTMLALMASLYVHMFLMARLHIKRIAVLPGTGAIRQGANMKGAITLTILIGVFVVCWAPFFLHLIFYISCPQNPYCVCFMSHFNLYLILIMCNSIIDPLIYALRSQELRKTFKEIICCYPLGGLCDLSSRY
MC4R antagonist: antagonists of human melanocortin 4 receptor (MC4R); P32245; MC4R-expressing cells, MTII-stimulated cAMP, LANCE TR-FRET; inhibition, % at 6.5 µM; hit rate 0.48% among 360,000;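 active = inhibition above its plate's cutoff, the mean of tested wells on that plate plus 3 SD, cut at about 29% in these data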;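 note: 0% = Melanotan II alone and 100% = Melanotan II plus saturating MCL0020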
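Assay system: U2OS-MC4R stable cell line; Also added: Melanotan II; Technique: Eu-cAMP/anti-cAMP TR-FRET, emission 671 nm; Times: 30-min compound, 1-h challenge, 1-h detection, room temperature.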
An asterisk follows results filed as active; · = no result given.

SMILES	NALP1 inh	NALP3 yeast inh	TbMetRS inhib	Bfl-1 A1 inh	MC4R barr agon	MC4R antagonist
CCOC(=O)CNC(=O)CNC(=O)Cn1ccc2ccccc2c1=O	40*	7	0	1	-2	4
O=c1c(Cl)c(Cl)cnn1Cc1ccc(F)cc1	3	-5	0	1	-2	52*
Cc1cc(C2C(=O)NC(=O)C2=O)c(C)cc1Br (centres undefined)	·	·	0	·	-2	1
Cc1nn(-c2ccccc2)c(Cl)c1C(=O)OCC(=O)NCCc1ccc(S(N)(=O)=O)cc1	·	12	0	·	-2	12
CCOC(=O)c1ccc(NC(=O)N2CCCCCC2)cc1	43*	28	0	0	-4	0
CN1CCN(C(=O)c2cccc(-c3ccc4nccn4c3)c2)CC1	·	·	0	·	1	-3
OCC#CCSc1nnc(-c2ccncc2)o1	31*	-2	-1	0	3	-4
Cc1ccc(C)c(NC(=O)CSc2ncnc3nc[nH]c23)c1	21	14	0	0	-1	8
CC(CCl)n1c(=O)c2ccccc2n1C(=O)c1ccccc1 (centres undefined)	·	·	-2	·	·	·
CC(C)(C)c1nc2c(C#N)c(-c3ccc(Cl)cc3)ccn2n1	38*	18	0	1	2	6
CCCNC(=O)c1nnsc1S(=O)c1ccc(Cl)cc1 (centres undefined)	103*	41	0	·	-3	-18
Cc1cc(O)c(-c2cc(C(=O)Nc3cccnc3)[nH]n2)cc1C	37*	-2	0	-4	1	-4
CN1CCN(S(=O)(=O)c2cccc3nsnc23)CC1	10	8	-1	0	-1	-3
CCCCNc1nc(CC)c2c(c1C#N)CCCC2	41*	-3	0	0	1	0
O=c1[nH][nH]c(-c2ccccc2O)c1C(C[N+](=O)[O-])c1cccc(Cl)c1 (centres undefined)	101*	22	-1	0	-2	6
CN(C)C(=O)CSc1cnc2ccccc2n1	28*	21	-1	0	1	0
CCc1ccc(NC(=O)c2ccccc2NC(=O)C2CCCO2)cc1 (centres undefined)	43*	-13	-1	0	1	7
COC(=O)CCC(=O)NC(=S)Nc1cc(Cl)ccc1Cl	42*	36	1	0	-3	16
CCOc1ccccc1N(C)C(=O)c1cn(C)c(=O)c2ccccc12	-26	6	0	1	-1	9
CCOC(=O)c1nn(-c2ccccc2Cl)c(=O)cc1OCC(=O)Nc1cccc(OC)c1	·	13	0	0	2	13
COc1ccc(Nc2cc(C)nc(NCc3ccccc3)n2)cc1	32	39	2	0	1	2
CC1CCN(S(=O)(=O)c2ccc3c(c2)N(C)C(=O)CC(=O)N3C)CC1	11	16	0	-1	1	17
COc1ccc(CNC(=O)CN2CCN(S(=O)(=O)c3cccs3)CC2)cc1OC	35*	-4	-1	0	1	16
C=CCc1cccc2cc(C(=O)OCC(=O)c3ccccc3)c(=O)oc12	-1	-2	0	0	9.5*	6
O=C(Sc1cccc2cccnc12)c1ccc(F)cc1	-14	43	·	·	·	·
SMILES	NALP1 inh	NALP3 yeast inh	TbMetRS inhib	Bfl-1 A1 inh	MC4R barr agon	MC4R antagonist
CCN(CC)CCN(C(=O)c1cc2c(ccc3ccccc32)oc1=O)c1nc2cc3c(cc2s1)OCCO3	12	14	0	7.2*	4	1
COc1ccc(-c2cnc3c(NC=O)cc(-c4ccccc4OC)cn23)cc1OC	·	·	0	·	5	-60
COc1ccc(Nc2nc(N)nc(CSC(=S)N3CCCCC3C)n2)cc1 (centres undefined)	·	13	0	0	-1	8
CCN(C(=O)COC(=O)CCOc1cc(C)ccc1C)c1c(N)n(Cc2ccccc2)c(=O)[nH]c1=O	·	·	0	·	0	2
CN1CCN(c2ccc(Cl)cc2NC(=O)C2COc3ccccc3O2)CC1 (centres undefined)	32*	20	0	1	0	-1
COc1ccc(C(=O)C2CCCN(Cc3c(C)[nH]c4ccccc34)C2)c(OC)c1 (centres undefined)	33*	9	·	1	·	·
Cc1ccsc1C(=O)N1CCN(C(=O)c2ccco2)CC1	·	22	0	-1	-2	-4
COc1ccc(CNC(=O)CSc2ncn[nH]2)cc1OC	11	24	-1	0	1	7
Cc1cccc(NC(=O)CNC(=O)CN2C(=O)NC3(CCCc4ccccc43)C2=O)c1C (centres undefined)	·	15	0	-1	-3	3
COc1cc(NC(=S)NC(=O)c2ccccc2F)ccc1NC(=O)c1ccco1	19	7	0	0	9.1*	2
COc1ccc(C(CCNCc2ccc(F)cc2)c2ccc(F)cc2)cc1 (centres undefined)	68*	35	-1	1	5	1
N=c1n(CCN2CCCCC2)c2ccccc2n1CC(O)c1ccc(Cl)c(Cl)c1 (centres undefined)	43*	22	0	-1	1	13
O=C(OCCOc1ccc(Br)cc1)c1ccc(Cl)nc1	6	10	0	-1	9.2*	26
COc1ccc(Cl)cc1NC(=O)CN(C)C(=O)C12CC3CC(CC(Cl)(C3)C1)C2	7	6	0	0	-1	3
COc1c(Cl)cnn(-c2ccc(Cl)c(Cl)c2)c1=O	37*	16	0	-2	-2	3
CC(=O)c1ccc(Nc2cc(C)nc3c(C)cccc23)cc1	28*	10	0	0	-5	-11
Cc1ccnc(NS(=O)(=O)c2ccc(NS(=O)(=O)c3cc(Cl)ccc3Cl)cc2)n1	40*	5	0	1	-1	0
Cc1c(C(=O)NCc2ccc([N+](=O)[O-])cc2)sc(=O)n1Cc1ccc2c(c1)OCO2	·	·	0	·	1	-2
COc1ccc(-c2c(C)nc(N)nc2-c2ccc(OC)cc2O)cc1	-1	12	-1	-1	0	-2
Cc1ccc(S(=O)(=O)CC(CN2CCCCC2)N2CCCCC2)cc1 (centres undefined)	-7	·	-1	·	0	-3
COc1ccc(CNC(=O)COC(=O)CCCOc2ccc(Cl)cc2Cl)cc1	32	18	0	0	-1	-4
Cc1[nH]c2ccccc2c1C(=O)C(=O)NC1CC1	16	12	0	0	-3	-2
CC1CCN(S(=O)(=O)c2cc(C(=O)NC3(C)CCS(=O)(=O)C3)ccc2Br)CC1 (centres undefined)	·	12	0	-1	1	10

From PubChem BioAssay
